Results: paper PMC11008256 (Cell reports. Physical science, 2024)
Counter-ions that a name gives are not always drawn. Ends that are not written are not given here. Peptide text beside a SMILES is read from it.

Legend:
[1] = tested on: K. pneumoniae NTUH K2044; assay: Antimicrobial activity, broth microdilution MIC; type: cell-based, Klebsiella pneumoniae; details: LB used for MIC testing to determine dosage for skin model
Outline: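 Log-phase cells (an overnight LB culture diluted 1:100 in MHB at 37°C) seeded at 1 × 10^6 CFU mL-1 in LB for skin-model dosing, rather than the usual MHB. Peptide and polymyxin B control prepared in BSA buffer and tested at 0.0625–128 µmol L-1. Growth read as OD600; three independent replicates.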

[2] = tested on: K. pneumoniae NTUH K2044; assay: Skin abscess mouse model; type: in vivo, female CD-1 mice; details: single topical dose at MIC, monitored 4 days, n = 6
[3] = Peptide:polysaccharide aggregation assay; design: species or system Klebsiella pneumoniae; details: 100 μmol L^−1 peptide, 300 μg mL^−1 polysaccharide
Outline: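 Polysaccharide hot-phenol-extracted from an overnight LB culture (60 min, 68°C; chloroform; ethanol precipitation) and quantified by uronic acid assay. Mixed with peptide in 10 mM potassium phosphate, then immediately spun 15,600 rpm for 15 min. Pellets resuspended in water, run on 4–8% bis-tris SDS-PAGE beside 2 µg purified polysaccharide, and Alcian blue-stained. Band density measured with the no-peptide control subtracted as background. Triplicate; ±SEM.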

[4] = tested on: pre-formed biofilms of K. pneumoniae NTUH K2044; assay: Biofilm eradication; type: cell-based, Klebsiella pneumoniae; details: 60 μmol L^−1, 24 h
Outline: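 Overnight NTUH K2044 culture diluted to OD600 0.5 in TSB + 0.5% glucose. Biofilms grown 24 h at 37°C static in 35 mm dishes. Peptide diluted in BSA buffer (0.2% BSA, 0.01% acetic acid) plus MHB; untreated control received buffer plus MHB. Treatment 24 h at 37°C static. Dispersed cells and PBS-washed (×3), PBS-resuspended biofilm plated for CFU mL-1. ±SEM; one-way ANOVA with Dunnett versus untreated.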

[5] = tested on: K. pneumoniae NTUH K2044 biofilm matrix polysaccharides; assay: Confocal microscopy imaging of biofilm polysaccharide matrix; type: cell-based, Klebsiella pneumoniae
[6] = tested on: Human red blood cells; assay: Hemolytic activity assay; type: cell-based; details: 1 to 128 μmol L^−1, 4 h room temperature, absorbance 405 nm

Row | Compound | MIC used as dose for skin model [1] [µM] | mouse weight changes, skin damage (proxy of toxicity) [2] | aggregation with extracellular polysaccharides (in words) [3] | biofilm and dispersed CFU mL^−1 [4] | effect on biofilm polysaccharide matrix (confocal) ([5]; 15 μmol L^−1, 24 h, concanavalin A Texas red stain) | effect on biofilm polysaccharide matrix (confocal) ([5]; 60 μmol L^−1, 24 h) | hemolysis [6]
1 | CC[C@H](C)CCCCC(=O)N[C@@H](CCN)C(=O)N[C@H](C(=O)N[C@@H](CCN)C(=O)N[C@H]1CCNC(=O)[C@H]([C@@H](C)O)NC(=O)[C@H](CCN)NC(=O)[C@H](CCN)NC(=O)[C@H](CC(C)C)NC(=O)[C@@H](Cc2ccccc2)NC(=O)[C@H](CCN)NC1=O)[C@@H](C)O [polymyxin B, polymyxin B sulfate, reference compound] (HELM PEPTIDE1{[CC[C@H](C)CCCCC(=O)[*:2]].[Dab].T.[Dab].[Dab].[Dab].[dF].L.[Dab].[Dab].T}$PEPTIDE1,PEPTIDE1,5:R3-11:R2$$$V2.0; N-terminus assumed; bridges inferred) | 1 | No variations in weight, damage to the skin tissue, or other harmful consequences | – | – | – | – | –
2 | PRPIPRPLPFPRPGPRPIPRPLPFPRPGPRPIPRP [Bac7 (24–59)] | – | – | highest aggregation potential | did not significantly change | drop in overall height (30 μm) and moderate change in the polysaccharide matrix | polysaccharide matrix loss from the upper layers of the biofilm | –
3 | RRIRPRPPRLPRPRPRPLPFPRPGPRPIPRPLPFP [Bac7 (1–35)] | 2 | No variations in weight, damage to the skin tissue, or other harmful consequences | – | – | – | – | limited ability to lyse red blood cells
